In ChEMBL document CHEMBL3407339, “A novel series of thiazolyl-pyrazoline derivatives: synthesis and evaluation of antifungal activity, cytotoxicity and genotoxicity” (Eur J Med Chem, 2015):
≈ marks a conversion by molar mass, not a printed value.

What was measured:
[1] = system: Nakaseomyces glabratus; assay: Antifungal activity against Candida glabrata clinical isolate after 48 hrs by broth microdilution assay; type: functional
Outline: (§1)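 Broth microdilution of DMSO stocks serially diluted in sterile water (4 to 0.0039 mg/mL). Yeasts grown on SDA at 37 °C for 24 h, suspended in double-strength PDB at 10⁵ spores/mL. Incubated at 37 °C for 48 h, then sprayed with 0.5% aqueous TTC. MIC = lowest concentration inhibiting visible growth. Ketoconazole reference.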

[2] = system: Candida albicans; assay: Antifungal activity against Candida albicans ATCC 90028 after 48 hrs by broth microdilution assay; type: functional; conditions: ATCC 90028, 48 h; outline: as §1
[3] = system: Candida tropicalis; assay: Antifungal activity against Candida tropicalis NRLL Y 12968 after 48 hrs by broth microdilution assay; type: functional; conditions: NRLL Y 12968, 48 h; outline: as §1
[4] = system: Pichia kudriavzevii; assay: Antifungal activity against Candida krusei NRLL Y 7179 after 48 hrs by broth microdilution assay; type: functional; conditions: NRLL Y 7179, 48 h; outline: as §1
[5] = system: [Candida] zeylanoides; assay: Antifungal activity against Candida zeylanoides NRLL Y 1774 after 48 hrs by broth microdilution assay; type: functional; conditions: Dujonia zeylanoides, NRLL Y 1774, 48 h; outline: as §1
[6] = system: Candida parapsilosis; assay: Antifungal activity against Candida parapsilosis NRLL Y 12696 after 48 hrs by broth microdilution assay; type: functional; conditions: Lodderomyces parapsilosis, NRLL Y 12696, 48 h; outline: as §1
[7] = system: Aspergillus flavus; assay: Antifungal activity against Aspergillus flavus NRRL 980 after 72 hrs by broth microdilution assay; type: functional; conditions: NRRL 980, 72 h
Outline: (§2)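 Compounds dissolved in DMSO, diluted in sterile distilled water from 4 to 0.0039 mg/mL. Molds grown on PDA at 25 °C for 5 days, suspended in double-strength PDB at 10⁵ spores/mL. Incubated at 25 °C for 72 h; mycelial growth read under stereo microscope. MIC = lowest concentration inhibiting visible growth. Ketoconazole reference.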

[8] = system: Aspergillus niger; assay: Antifungal activity against Aspergillus niger ATCC 1094 after 72 hrs by broth microdilution assay; type: functional; conditions: ATCC 1094, 72 h; outline: as §2
[9] = system: Aspergillus parasiticus; assay: Antifungal activity against Aspergillus parasiticus NRRL 465 after 72 hrs by broth microdilution assay; type: functional; conditions: NRRL 465, 72 h; outline: as §2
[10] = system: Fusarium solani; assay: Antifungal activity against Fusarium solani NRRL 13414 after 72 hrs by broth microdilution assay; type: functional; conditions: NRRL 13414, 72 h; outline: as §2
[11] = system: Salmonella typhimurium; assay: Mutagenicity in Salmonella typhimurium TA98 at 0.156 mg/ml after 48 hrs by AMES MPF assay in presence of Sprague-Dawley rat liver microsomal S9 fraction relative to baseline; type: toxicity, organism-based; conditions: salmonella enterica subsp. enterica serovar typhimurium
Outline: (§3)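 Ames MPF fluctuation test with TA98/TA100. Overnight cultures (37 °C, 14–16 h) mixed with exposure medium; ±Aroclor-1254-induced rat liver S9 (final 4.5% v/v). Compounds in DMSO, 0.156–5 mg/mL. 90 min exposure at 37 °C, then indicator medium; 48 wells per concentration, 48 h at 37 °C, in triplicate. Yellow wells counted; fold induction over baseline (mean + 1 SD of zero-dose control).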

[12] = system: Salmonella typhimurium; assay: Mutagenicity in Salmonella typhimurium TA98 at 0.3125 mg/ml after 48 hrs by AMES MPF assay in presence of Sprague-Dawley rat liver microsomal S9 fraction relative to baseline; type: toxicity, organism-based; conditions: salmonella enterica subsp. enterica serovar typhimurium; outline: as §3
[13] = system: Salmonella typhimurium; assay: Mutagenicity in Salmonella typhimurium TA98 at 0.625 mg/ml after 48 hrs by AMES MPF assay in presence of Sprague-Dawley rat liver microsomal S9 fraction relative to baseline; type: toxicity, organism-based; conditions: salmonella enterica subsp. enterica serovar typhimurium; outline: as §3
[14] = system: Salmonella typhimurium; assay: Mutagenicity in Salmonella typhimurium TA98 at 1.25 mg/ml after 48 hrs by AMES MPF assay in presence of Sprague-Dawley rat liver microsomal S9 fraction relative to baseline; type: toxicity, organism-based; conditions: salmonella enterica subsp. enterica serovar typhimurium; outline: as §3
[15] = system: Salmonella typhimurium; assay: Mutagenicity in Salmonella typhimurium TA98 at 2.5 mg/ml after 48 hrs by AMES MPF assay in presence of Sprague-Dawley rat liver microsomal S9 fraction relative to baseline; type: toxicity, organism-based; conditions: salmonella enterica subsp. enterica serovar typhimurium; outline: as §3
[16] = system: Salmonella typhimurium; assay: Mutagenicity in Salmonella typhimurium TA98 at 5 mg/ml after 48 hrs by AMES MPF assay in presence of Sprague-Dawley rat liver microsomal S9 fraction relative to baseline; type: toxicity, organism-based; conditions: salmonella enterica subsp. enterica serovar typhimurium; outline: as §3
[17] = system: Salmonella typhimurium; assay: Mutagenicity in Salmonella typhimurium TA98 at 0.156 mg/ml after 48 hrs by AMES MPF assay in absence of Sprague-Dawley rat liver microsomal S9 fraction relative to baseline; type: toxicity, organism-based; conditions: salmonella enterica subsp. enterica serovar typhimurium; outline: as §3
[18] = system: Salmonella typhimurium; assay: Mutagenicity in Salmonella typhimurium TA98 at 0.3125 mg/ml after 48 hrs by AMES MPF assay in absence of Sprague-Dawley rat liver microsomal S9 fraction relative to baseline; type: toxicity, organism-based; conditions: salmonella enterica subsp. enterica serovar typhimurium; outline: as §3
[19] = system: Salmonella typhimurium; assay: Mutagenicity in Salmonella typhimurium TA98 at 0.625 mg/ml after 48 hrs by AMES MPF assay in absence of Sprague-Dawley rat liver microsomal S9 fraction relative to baseline; type: toxicity, organism-based; conditions: salmonella enterica subsp. enterica serovar typhimurium; outline: as §3
[20] = system: Salmonella typhimurium; assay: Mutagenicity in Salmonella typhimurium TA98 at 1.25 mg/ml after 48 hrs by AMES MPF assay in absence of Sprague-Dawley rat liver microsomal S9 fraction relative to baseline; type: toxicity, organism-based; conditions: salmonella enterica subsp. enterica serovar typhimurium; outline: as §3
[21] = system: Salmonella typhimurium; assay: Mutagenicity in Salmonella typhimurium TA98 at 2.5 mg/ml after 48 hrs by AMES MPF assay in absence of Sprague-Dawley rat liver microsomal S9 fraction relative to baseline; type: toxicity, organism-based; conditions: salmonella enterica subsp. enterica serovar typhimurium; outline: as §3
[22] = system: Salmonella typhimurium; assay: Mutagenicity in Salmonella typhimurium TA98 at 5 mg/ml after 48 hrs by AMES MPF assay in absence of Sprague-Dawley rat liver microsomal S9 fraction relative to baseline; type: toxicity, organism-based; conditions: salmonella enterica subsp. enterica serovar typhimurium; outline: as §3
[23] = system: Salmonella typhimurium; assay: Mutagenicity in Salmonella typhimurium TA100 at 0.156 mg/ml after 48 hrs by AMES MPF assay in presence of Sprague-Dawley rat liver microsomal S9 fraction relative to baseline; type: toxicity, organism-based; conditions: salmonella enterica subsp. enterica serovar typhimurium; outline: as §3
[24] = system: Salmonella typhimurium; assay: Mutagenicity in Salmonella typhimurium TA100 at 0.3125 mg/ml after 48 hrs by AMES MPF assay in presence of Sprague-Dawley rat liver microsomal S9 fraction relative to baseline; type: toxicity, organism-based; conditions: salmonella enterica subsp. enterica serovar typhimurium; outline: as §3
[25] = system: Salmonella typhimurium; assay: Mutagenicity in Salmonella typhimurium TA100 at 0.625 mg/ml after 48 hrs by AMES MPF assay in presence of Sprague-Dawley rat liver microsomal S9 fraction relative to baseline; type: toxicity, organism-based; conditions: salmonella enterica subsp. enterica serovar typhimurium; outline: as §3
[26] = system: Salmonella typhimurium; assay: Mutagenicity in Salmonella typhimurium TA100 at 1.25 mg/ml after 48 hrs by AMES MPF assay in presence of Sprague-Dawley rat liver microsomal S9 fraction relative to baseline; type: toxicity, organism-based; conditions: salmonella enterica subsp. enterica serovar typhimurium; outline: as §3
[27] = system: Salmonella typhimurium; assay: Mutagenicity in Salmonella typhimurium TA100 at 2.5 mg/ml after 48 hrs by AMES MPF assay in presence of Sprague-Dawley rat liver microsomal S9 fraction relative to baseline; type: toxicity, organism-based; conditions: salmonella enterica subsp. enterica serovar typhimurium; outline: as §3
[28] = system: Salmonella typhimurium; assay: Mutagenicity in Salmonella typhimurium TA100 at 5 mg/ml after 48 hrs by AMES MPF assay in presence of Sprague-Dawley rat liver microsomal S9 fraction relative to baseline; type: toxicity, organism-based; conditions: salmonella enterica subsp. enterica serovar typhimurium; outline: as §3
[29] = system: Salmonella typhimurium; assay: Mutagenicity in Salmonella typhimurium TA100 at 0.156 mg/ml after 48 hrs by AMES MPF assay in absence of Sprague-Dawley rat liver microsomal S9 fraction relative to baseline; type: toxicity, organism-based; conditions: salmonella enterica subsp. enterica serovar typhimurium; outline: as §3
[30] = system: Salmonella typhimurium; assay: Mutagenicity in Salmonella typhimurium TA100 at 0.3125 mg/ml after 48 hrs by AMES MPF assay in absence of Sprague-Dawley rat liver microsomal S9 fraction relative to baseline; type: toxicity, organism-based; conditions: salmonella enterica subsp. enterica serovar typhimurium; outline: as §3
[31] = system: Salmonella typhimurium; assay: Mutagenicity in Salmonella typhimurium TA100 at 0.625 mg/ml after 48 hrs by AMES MPF assay in absence of Sprague-Dawley rat liver microsomal S9 fraction relative to baseline; type: toxicity, organism-based; conditions: salmonella enterica subsp. enterica serovar typhimurium; outline: as §3
[32] = system: Salmonella typhimurium; assay: Mutagenicity in Salmonella typhimurium TA100 at 1.25 mg/ml after 48 hrs by AMES MPF assay in absence of Sprague-Dawley rat liver microsomal S9 fraction relative to baseline; type: toxicity, organism-based; conditions: salmonella enterica subsp. enterica serovar typhimurium; outline: as §3
[33] = system: Salmonella typhimurium; assay: Mutagenicity in Salmonella typhimurium TA100 at 2.5 mg/ml after 48 hrs by AMES MPF assay in absence of Sprague-Dawley rat liver microsomal S9 fraction relative to baseline; type: toxicity, organism-based; conditions: salmonella enterica subsp. enterica serovar typhimurium; outline: as §3
[34] = system: Salmonella typhimurium; assay: Mutagenicity in Salmonella typhimurium TA100 at 5 mg/ml after 48 hrs by AMES MPF assay in absence of Sprague-Dawley rat liver microsomal S9 fraction relative to baseline; type: toxicity, organism-based; conditions: salmonella enterica subsp. enterica serovar typhimurium; outline: as §3
[35] = system: A549; assay: Antiproliferative activity against human A549 cells after 24 hrs by XTT assay; type: functional, cell-based; conditions: A549, 24 h
Outline: (§4)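 A549 cells in RPMI and NIH/3T3 cells in DMEM, each with fetal calf serum, antibiotics and 7.5% NaHCO₃, at 37 °C, 5% CO₂. Seeded at 20,000 cells/well, 24 h, then compounds added in medium at 500–3.9 doses (final DMSO <0.1%) for 24 h. XTT read after 3 h at 480 nm (ref 680 nm). IC₅₀ by non-linear regression; triplicates; cisplatin control.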

[36] = Cytotoxicity against mouse NIH/3T3 cells after 24 hrs by XTT assay; type: cell-based; conditions: NIH3T3, 24 h; outline: as §4

Cc1ccc(C2=NN(c3nc(-c4ccc(C#N)cc4)cs3)C(c3ccc(F)cc3)C2)s1 (stereo unspecified)
MIC [1]: 125 µg/mL (≈ 281 µM)
MIC [2]: 250 µg/mL (≈ 562 µM)
MIC [3]: 250 µg/mL (≈ 562 µM)
MIC [4]: 250 µg/mL (≈ 562 µM)
MIC [5]: 250 µg/mL (≈ 562 µM)
MIC [6]: 250 µg/mL (≈ 562 µM)
MIC [7]: 125 µg/mL (≈ 281 µM)
MIC [8]: 250 µg/mL (≈ 562 µM)
MIC [9]: 250 µg/mL (≈ 562 µM)
MIC [10]: 250 µg/mL (≈ 562 µM)
fold change (FC) [11]: 0.27
fold change (FC) [12]: 0.18
fold change (FC) [13]: 1.07
fold change (FC) [14]: 0.44
fold change (FC) [15]: 0.89
fold change (FC) [16]: 1.16
fold change (FC) [17]: 1.78
fold change (FC) [18]: 1.56
fold change (FC) [19]: 1.11
fold change (FC) [20]: 1.11
fold change (FC) [21]: 1.56
fold change (FC) [22]: 1.33
fold change (FC) [23]: 1.01
fold change (FC) [24]: 0.94
fold change (FC) [25]: 0.86
fold change (FC) [26]: 0.7
fold change (FC) [27]: 0.55
fold change (FC) [28]: 1.01
fold change (FC) [29]: 0.8
fold change (FC) [30]: 0.74
fold change (FC) [31]: 0.74
fold change (FC) [32]: 0.31
fold change (FC) [33]: 0.31
fold change (FC) [34]: 0.8
IC50 [35]: 322 µg/mL (≈ 724 µM)
IC50 [36]: 250 µg/mL (≈ 562 µM)
